Experimental data: ChEMBL document CHEMBL2021787 (Bioorg Med Chem Lett, 2012)
Converted amounts (≈) assume the structure as drawn.

Legend:
[1] = tested on: Mycobacterium tuberculosis; assay: Antimycobacterial activity against Mycobacterium tuberculosis H37Rv by agar dilution method; type: functional
Procedure, shortened: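 Agar dilution on Middlebrook 7H11 agar supplemented with OADC, following the NCCLS approach, using log-phase M. tuberculosis cultures. Run in triplicate. MIC was taken as the lowest concentration giving complete inhibition of growth.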

HepG2 = assay: Cytotoxicity against human HepG2 cells at 20 to 25 uM after 48 hrs by MTT assay; type: cell-based; details: hepg2, 48 h
Procedure, shortened: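 HepG2 cells were seeded at 2500/well and grown 24 h, then exposed to compound for 48 h. MTT (20 µL of a 5 mg/mL stock) was added for 2.5 h at 37 °C, and OD was read at 570 nm. Results are reported as % inhibition at a single concentration.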

[2] = Volume of distribution in Wistar rat at 10 mg/kg, iv administered as single bolus dose; type: ADME, organism-based; design: dose 10 mg/kg, route intravenous; details: in vivo
Procedure, shortened: (§1)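 Male Wistar rats given a single iv bolus of 10 mg/kg in 20% propylene glycol, 10% cremophor ELP and 20% N-methylpyrrolidone in normal saline. Plasma was assayed by reverse-phase HPLC with PDA detection. Parameters came from plasma concentration–time data by non-compartmental analysis.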

[3] = Elimination rate constant in Wistar rat at 10 mg/kg, iv administered as single bolus dose; type: ADME, organism-based; design: dose 10 mg/kg, route intravenous; details: in vivo; procedure, shortened: as §1
[4] = Cmax in Wistar rat at 10 mg/kg, iv administered as single bolus dose; type: ADME, organism-based; design: dose 10 mg/kg, route intravenous; details: in vivo; procedure, shortened: as §1
[5] = AUC (0 to t) in Wistar rat at 10 mg/kg, iv administered as single bolus dose; type: ADME, organism-based, Plasma; design: dose 10 mg/kg, route intravenous; details: Wistar, plasma; procedure, shortened: as §1
[6] = AUC (0 to t) in Wistar rat at 50 mg/kg, po administered as single dose; type: ADME, organism-based, Plasma; design: dose 50 mg/kg, route oral; details: Wistar, plasma
Procedure, shortened: (§2)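 Male Wistar rats got a single oral dose of 50 mg/kg as a suspension in 0.25% sodium CMC with Tween 80. Plasma was measured by reverse-phase HPLC with PDA detection and analysed non-compartmentally. AUC covered 10 h. Bioavailability was derived against a separate 10 mg/kg iv bolus dose in the same vehicle system as the iv study.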

[7] = Cmax in Wistar rat at 50 mg/kg, po administered as single dose; type: ADME, organism-based; design: dose 50 mg/kg, route oral; details: in vivo; procedure, shortened: as §2
[8] = tested on: Mycobacterium tuberculosis; assay: Ratio of INH MIC to compound MIC for Mycobacterium tuberculosis H37Rv by agar dilution method; type: functional
[9] = Half life in Wistar rat at 10 mg/kg, iv administered as single bolus dose; type: ADME, organism-based; design: dose 10 mg/kg, route intravenous; details: in vivo; procedure, shortened: as §1
[10] = Oral bioavailability in Wistar rat at 50 mg/kg administered as single dose; type: ADME, organism-based; details: Wistar, in vivo; procedure, shortened: as §2
[11] = Tmax in Wistar rat at 50 mg/kg, po administered as single dose; type: ADME, organism-based; design: dose 50 mg/kg, route oral; details: in vivo; procedure, shortened: as §2
[12] = Plasma clearance in Wistar rat at 10 mg/kg, iv administered as single bolus dose; type: ADME, organism-based; design: dose 10 mg/kg, route intravenous; procedure, shortened: as §1

CC1(C)CC(=O)C2=C(C1)N(NC(=O)c1ccncc1)C1=C(C(=O)CC(C)(C)C1)C2c1ccccc1OCc1ccccc1
MIC [1]: 0.17 µM (≈ 0.0979 µg/mL)

C/C(=N/NC(=O)c1ccncc1)c1cccc(CN2CCNCC2)c1O
MIC [1]: 0.56 µM (≈ 0.198 µg/mL)

O=C(NN1C(=O)CCSC1c1ccccc1)c1ccncc1 (centres undefined)
MIC [1]: 9.9 µM (≈ 3.1 µg/mL)
Activity (HepG2): 10.6%

Cc1ccccc1C1SCCC(=O)N1NC(=O)c1ccncc1 (centres undefined)
MIC [1]: 9.56 µM (≈ 3.13 µg/mL)
Activity (HepG2): 12.6%

Cc1cccc(C2SCCC(=O)N2NC(=O)c2ccncc2)c1 (centres undefined)
MIC [1]: 9.56 µM (≈ 3.13 µg/mL)
Activity (HepG2): 8.6%

Cc1ccc(C2SCCC(=O)N2NC(=O)c2ccncc2)cc1 (centres undefined)
MIC [1]: 9.56 µM (≈ 3.13 µg/mL)
Activity (HepG2): 12.4%

COc1ccccc1C1SCCC(=O)N1NC(=O)c1ccncc1 (centres undefined)
MIC [1]: 9.08 µM (≈ 3.12 µg/mL)
Activity (HepG2): 15.2%

COc1cccc(C2SCCC(=O)N2NC(=O)c2ccncc2)c1 (centres undefined)
MIC [1]: 9.08 µM (≈ 3.12 µg/mL)
Activity (HepG2): 10.4%

COc1ccc(C2SCCC(=O)N2NC(=O)c2ccncc2)cc1 (centres undefined)
MIC [1]: 4.54 µM (≈ 1.56 µg/mL)
Activity (HepG2): 12.6%

COc1cc(C2SCCC(=O)N2NC(=O)c2ccncc2)cc(OC)c1OC (centres undefined)
MIC [1]: 7.76 µM (≈ 3.13 µg/mL)
Activity (HepG2): 8.6%

COc1cc(C2SCCC(=O)N2NC(=O)c2ccncc2)ccc1O (centres undefined)
MIC [1]: 8.7 µM (≈ 3.13 µg/mL)
Activity (HepG2): 16.11%

O=C(NN1C(=O)CCSC1c1ccccc1O)c1ccncc1 (centres undefined)
MIC [1]: 19 µM (≈ 6.25 µg/mL)
Activity (HepG2): 8.6%

O=C(NN1C(=O)CCSC1c1cccc(O)c1)c1ccncc1 (centres undefined)
MIC [1]: 9.49 µM (≈ 3.13 µg/mL)
Activity (HepG2): 8.2%

O=C(NN1C(=O)CCSC1c1ccc(O)cc1)c1ccncc1 (centres undefined)
MIC [1]: 18.9 µM (≈ 6.23 µg/mL)
Activity (HepG2): 10.7%

CN(C)c1ccc(C2SCCC(=O)N2NC(=O)c2ccncc2)cc1 (centres undefined)
MIC [1]: 8.78 µM (≈ 3.13 µg/mL)
Activity (HepG2): 4.6%

CC(C)c1ccc(C2SCCC(=O)N2NC(=O)c2ccncc2)cc1 (centres undefined)
MIC [1]: 2.14 µM (≈ 0.76 µg/mL)
Activity (HepG2): 19%

O=C(NN1C(=O)CCSC1c1ccccc1OCc1ccccc1)c1ccncc1 (centres undefined)
MIC [1]: 0.24 µM (≈ 0.101 µg/mL)
Activity (HepG2): 10.6%

O=C(NN1C(=O)CCSC1c1cccc(OCc2ccccc2)c1)c1ccncc1 (centres undefined)
MIC [1]: 0.24 µM (≈ 0.101 µg/mL)
Activity (HepG2): 12.6%

O=C(NN1C(=O)CCSC1c1ccc(OCc2ccccc2)cc1)c1ccncc1 (centres undefined)
Vd [2]: 1.99 L
k el [3]: 0.000172 s⁻¹
Cmax [4]: 5290 ng/mL
AUC(0-t) [5]: 7500 ng·h/mL
AUC(0-t) [6]: 5870 ng·h/mL
Cmax [7]: 1310 ng/mL
Ratio [8]: 3
MIC [1]: 0.12 µM (≈ 0.0503 µg/mL)
half-life [9]: 1.14 h
Activity (HepG2): 8.8%
bioavailability [10]: 16.7%
Tmax [11]: 3 h
clearance [12]: 22.5 mL/min/kg

O=C(NN1C(=O)CCSC1c1ccccc1[N+](=O)[O-])c1ccncc1 (centres undefined)
MIC [1]: 2.12 µM (≈ 0.76 µg/mL)
Activity (HepG2): 28.8%
